Test results taken from paper PMC7719388 (Clinical and Translational Science, 2020).
Entries after “also recorded” stand apart in the source; their conditions may differ. Where two headings read alike, the source gives them in different places.

Legend:
[1] = cited from earlier work
KCa2 channel [2] = test: In vitro inhibition of KCa2 channels; assay type: biochemical; conditions: equivalent of 0.77 µM
[3] = test system: Kv11.1 (human ether‐à‐go‐go‐related gene) channel; conditions: read-out: IC50 for the Kv11.1 channel; in vitro; ref unpublished data; cited from earlier work
conscious pigs = conditions: ref unpublished data; cited from earlier work
KCa2 channel [4] = conditions: cited from earlier work
[5] = Pharmacokinetics after 30-minute intravenous infusion; assay type: in vivo, human
Method in brief: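 Healthy men received a 30-min IV infusion of test compound. Serum levels were measured by validated LC‑MS/MS (lower limit of quantification 5 ng/mL), with samples taken after each ECG extraction. Noncompartmental analysis was done per dose level. Values below the limit were set to zero before Tmax and treated as missing after Tmax.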

healthy male subjects [6] = test: Tremorography; assay type: in vivo, human; conditions: all dose levels
Method in brief: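 A three-axis accelerometer was taped to the dorsal mid third ray of the right hand. Subjects sat semirecumbent with the arm extended horizontally, hand dorsum up, at predefined pre- and post-dose times. Each axis was bandpass filtered at 1–20 Hz (zero-phase third-order Butterworth). Power spectral densities were combined by L1-norm, and the read-outs were peak frequency and its amplitude.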

[7] = in vitro, 30 µM (estimated concentration: 12,000 ng/mL); preclinical; cited from earlier work
healthy male subjects [8] = test: First-in-human single ascending dose study: safety and tolerability; assay type: in vivo
Method in brief: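 Six cohorts were randomized 6 active vs 2 placebo (5 vs 2 in cohort 1), with two sentinel subjects dosed 48 h ahead. Dosing was a 30-min IV infusion. Cohorts 1–3 used sterile water diluent and an 18G cannula. Cohorts 4–6 used 5% glucose at 1 mg/mL, a 16G cannula in the largest antecubital vein and a 5 mL 5% glucose flush. Monitoring covered AEs, physical examinations, vital signs, 24-h Holter and laboratory tests; discharge was at 7 days.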

minipigs = conditions: high dose levels (equivalent to 27.3 mg/kg in man); cited from earlier work
healthy male subjects [9] = test: 24-hour Holter ECG: QTcF, QT subintervals and concentration-effect analysis; assay type: in vivo, human; conditions: for ΔΔ Tp‐Tend / ΔΔJp‐Tpc / ΔΔQRS / ΔΔQTcF: model prediction at geometric mean Cmax
Method in brief: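 Healthy men aged 18–45 received a 30-min IV infusion of test compound or 0.9% NaCl placebo, randomized and double-blind. 12-lead Holter recording ran for 24 h from just before dosing. At set times subjects lay supine for at least 8 min, and triplicate ECGs were extracted from the last 3 min. A blinded operator used global median beat analysis. QT was Fridericia-corrected and split into QRS, Jp‑Tpc and Tp‑Tend. Placebo-corrected change from baseline was modelled linearly against concentration, with subject as a random effect, and predicted at geometric mean Cmax per dose.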

[10] = in man, assumed; cited from earlier work
[11] = 2 mg/kg, mean volume 15.0 mL, 6 subjects
[12] = 2 mg/kg, mean volume 33.3 mL, 6 subjects
[13] = 1.5 and 2 mg/kg, 3+3 subjects, changed formulation
[14] = 3 and 4 mg/kg, 3+3 subjects, changed formulation
[15] = 5 and 6 mg/kg, 3+3 subjects, changed formulation

## CN(CCOc1ccc(NS(C)(=O)=O)cc1)CCc1ccc(NS(C)(=O)=O)cc1 [Dofetilide, dofetilide]
[1]
  effect on Jp‐Tpc interval per concentration: 14.1 ms per ng/mL
  effect on Tp‐Tend interval per concentration: 14.5 ms per ng/mL

## CN(CC#N)C(=O)C[C@H](Nc1nc2ccccc2[nH]1)c1cccc(C(F)(F)F)c1 [AP30663]
KCa2 channel [2]
  IC50 for the KCa2 channel, equivalent concentration: ~ 300 ng/mL
[3]
  IC50: 4000 nM
Conscious pigs
  atrial refractoriness: selectively increase atrial refractoriness; also recorded: increased atrial refractoriness
  conversion of vernakalant‐resistant AF: converted vernakalant‐resistant AF
  effect on ventricular repolarization: little or no effect
  reinduction of AF: prevented its reinduction
KCa2 channel [4]
  inhibition of KCa2 channel subclasses: inhibits all three subclasses of KCa2 channels
KCa2 channel [4]; read-out: IC50 for the KCa2 channel, preclinical, no reference given
  IC50: 770 nM
KCa2 channel [4]; read-out: IC50 for the KCa2 channels, in vitro, ref unpublished data
  IC50: ~1000 nM
[5]; 1 mg/kg, 5 mg/mL
  Geometric mean Cmax of AP30663: 3398 ng/mL
[5]; 1.5 mg/kg, 1 mg/mL
  Geometric mean Cmax of AP30663: 4428 ng/mL
[5]; 2 mg/kg, 1 mg/mL
  Geometric mean Cmax of AP30663: 4644 ng/mL
[5]; 2 mg/kg, 5 mg/mL
  Geometric mean Cmax of AP30663: 6609 ng/mL
[5]; 2 mg/kg, 10 mg/mL
  Geometric mean Cmax of AP30663: 7154 ng/mL
[5]; 3 mg/kg, 1 mg/mL
  Geometric mean Cmax of AP30663: 7950 ng/mL
[5]; 4 mg/kg, 1 mg/mL
  Geometric mean Cmax of AP30663: 7994 ng/mL
[5]; 5 mg/kg, 1 mg/mL
  Geometric mean Cmax of AP30663: 7941 ng/mL
[5]; 6 mg/kg dose level
  observed maximum total plasma concentration: around 25.5 µM
[5]; 6 mg/kg, 1 mg/mL
  Geometric mean Cmax of AP30663: 10245 ng/mL
[5]; 1-6 mg/kg
  dose proportionality of Cmax: less than dose proportional increase
[5]; 30‐minute linear infusion
  median Tmax: 30 min
[5]; highest dose levels
  Volume of distribution: 98.4 L
[5]; lower dose levels
  clearance: 11.5 L/h
[5]; lowest dose
  Volume of distribution: 65.8 L
[5]; overall
  mean clearance: 12.5 ± 3.2 L/h
[5]; three highest dose levels
  clearance: 15.9 L/h
[5]; with increasing doses
  dose normalized Cmax and area under the curve (AUC): decreased with increasing doses
Healthy male subjects [6]
  tremorography mean amplitude: 0.2 mG^2•Hz^‐1
  tremorography recordings: normal and unchanged
[7]
  effect on the ventricular interval: no effect
Healthy male subjects [8]; 1 mg/kg, 5 subjects
  Number of AEs: 1
  Number of infusion site AEs: 1
  Severity of AEs: Mild
Healthy male subjects [8]; 1 mg/kg, 5 subjects, AEs considered related
  Number of subjects with AEs: 1 (20%)
Healthy male subjects [8]; 1 mg/kg, 5 subjects, subject lost to follow-up, AE ongoing at day 7
  Median duration of AEs: >7 days ^a
Healthy male subjects [8]; [11]
  Median duration of AEs: 0.521 days
  Number of AEs: 4
  Number of infusion site AEs: 4
  Number of subjects with AEs: 4 (67%)
  Severity of AEs: Mild
Healthy male subjects [8]; [12]
  Median duration of AEs: 32 days
  Number of AEs: 10
  Number of infusion site AEs: 10
  Number of subjects with AEs: 5 (83%)
  Severity of AEs: Mild
Healthy male subjects [8]; [13]
  Median duration of AEs: 1.08 days
  Number of AEs: 3
  Number of infusion site AEs: 3
  Number of subjects with AEs: 1 (33%)
  Severity of AEs: Mild
Healthy male subjects [8]; 2 subjects in cohort 3
  duration of hardening of the vein upon palpation until resolved: ~4 months
Healthy male subjects [8]; [14]
  Median duration of AEs: 13 days
  Number of AEs: 2
  Number of infusion site AEs: 2
  Number of subjects with AEs: 1 (33%)
  Severity of AEs: Mild
Healthy male subjects [8]; [15]
  Median duration of AEs: 22 days
  Number of AEs: 2
  Number of infusion site AEs: 2
  Number of subjects with AEs: 1 (33%)
  Severity of AEs: Mild
Healthy male subjects [8]; all dose levels
  central nervous system symptoms or signs: no symptoms or signs of engagement of the central nervous system
  serious AEs: No serious AEs
Healthy male subjects [8]; cohorts 1–3
  number of AEs related to the administration site: 15
Healthy male subjects [8]; cohorts 1–3, 10 of 17 subjects
  subjects with AEs related to the administration site: 59%
Healthy male subjects [8]; cohorts 4–6, 9 of 18 subjects
  subjects with AEs related to the administration site: 50%
Healthy male subjects [8]; cohorts 4–6, changed administration procedure
  number of AEs related to the administration site: 15
Healthy male subjects [8]; doses up to 6 mg/kg
  overall safety and tolerability: safe and systemically well‐tolerated; also recorded: safe and well‐tolerated systemically
Healthy male subjects [8]; in vivo
  time to full recovery of infusion site AEs: up to 110 days
Healthy male subjects [8]; mild, temporary
  related AEs that were related to the infusion site: 33 of 34
Healthy male subjects [8]; of 73 AEs in 30 of 47 subjects
  number of AEs considered related to AP30663 administration: 34
minipigs
  tremor: induced tremor
Healthy male subjects [9]; 1 mg/kg, 5 mg/mL
  ΔΔ Tp‐Tend: 1.9 ± 1.3 ms
  ΔΔJp‐Tpc: 6.2 ± 3.0 ms
  ΔΔQRS: 1.0 ± 1.0 ms
Healthy male subjects [9]; 1 mg/kg, 5 mg/mL, mean ± SD
  ΔΔQTcF: 10.5 ± 3.3 ms
Healthy male subjects [9]; 1.5 mg/kg, 1 mg/mL
  ΔΔ Tp‐Tend: 2.6 ± 1.4 ms
  ΔΔJp‐Tpc: 7.0 ± 3.0 ms
  ΔΔQRS: 0.9 ± 1.0 ms
  ΔΔQTcF: 11.8 ± 3.4 ms
Healthy male subjects [9]; 2 mg/kg, 1 mg/mL
  ΔΔ Tp‐Tend: 2.8 ± 1.4 ms
  ΔΔJp‐Tpc: 7.2 ± 3.0 ms
  ΔΔQRS: 0.9 ± 1.9 ms
  ΔΔQTcF: 12.0 ± 3.5 ms
Healthy male subjects [9]; 2 mg/kg, 5 mg/mL
  ΔΔ Tp‐Tend: 4.1 ± 1.7 ms
  ΔΔJp‐Tpc: 8.8 ± 3.3 ms
  ΔΔQRS: 0.6 ± 1.1 ms
  ΔΔQTcF: 14.4 ± 3.9 ms
Healthy male subjects [9]; 2 mg/kg, 10 mg/mL
  ΔΔ Tp‐Tend: 4.5 ± 1.8 ms
  ΔΔJp‐Tpc: 9.2 ± 3.3 ms
  ΔΔQRS: 0.5 ± 1.1 ms
  ΔΔQTcF: 15.1 ± 4.1 ms
Healthy male subjects [9]; 3 mg/kg, 1 mg/mL
  ΔΔ Tp‐Tend: 5.0 ± 1.9 ms
  ΔΔJp‐Tpc: 9.8 ± 3.5 ms
  ΔΔQRS: 0.4 ± 1.2 ms
  ΔΔQTcF: 16.0 ± 4.3 ms
Healthy male subjects [9]; 4 mg/kg, 1 mg/mL
  ΔΔ Tp‐Tend: 5.0 ± 1.9 ms
  ΔΔJp‐Tpc: 9.9 ± 3.5 ms
  ΔΔQRS: 0.4 ± 1.2 ms
  ΔΔQTcF: 16.1 ± 4.3 ms
Healthy male subjects [9]; 5 mg/kg, 1 mg/mL
  ΔΔ Tp‐Tend: 5.0 ± 1.9 ms
  ΔΔJp‐Tpc: 9.8 ± 3.5 ms
  ΔΔQRS: 0.4 ± 1.2 ms
  ΔΔQTcF: 16.0 ± 4.3 ms
Healthy male subjects [9]; 6 mg/kg, 1 mg/mL
  ΔΔ Tp‐Tend: 6.5 ± 2.3 ms
  ΔΔJp‐Tpc: 11.7 ± 3.9 ms
  ΔΔQRS: 0.1 ± 1.4 ms
Healthy male subjects [9]; all dose levels
  effect on PR interval: no effect
  effect on P‐wave duration: no effect
  effect on QRS duration: no effect
  effect on QTcF interval and QT subintervals: dose‐dependent transient effect
  effect on RR interval: no effect
Healthy male subjects [9]; any dose level
  subjects with QTcF interval exceeding 450 ms: no subject
  subjects with QTcF interval prolongation of > 60 ms: no subject
Healthy male subjects [9]; prespecified linear model, P = 0.001
  slope of concentration-effect on Tp‐Tend interval (± standard error): 0.670 ± 0.221 ms/(ug/mL)
Healthy male subjects [9]; prespecified linear model, P = 0.003
  slope of concentration-effect on QTcF interval (± standard error): 1.201 ± 0.431 ms/(ug/mL)
Healthy male subjects [9]; prespecified linear model, P = 0.007
  slope of concentration-effect on Jp‐Tpc interval (± standard error): 0.799 ± 0.327 ms/(ug/mL)
Healthy male subjects [9]; prespecified linear model, P = 0.870
  slope of concentration-effect on QRS duration (± standard error): −0.145 ± 0.129 ms/(ug/mL)
[10]
  free fraction: 6.4%
